Drawing on ChEMBL document CHEMBL4229372, “Synthesis and anti-mitotic activity of 2,4- or 2,6-disubstituted- and 2,4,6-trisubstituted-2H-pyrazolo[4,3-c]pyridines” (2018), this text covers Activity, GI50 and inhibition for 17 compounds.

For assay [1], the system named is K562. Description: Cell cycle arrest in human K562 cells assessed as accumulation at G2/M phase at 10 uM after 24 hrs by propidium iodide staining-based flow cytometric analysis (reference value: 15%). Format: functional. (In general: In flow cytometry, cells or beads pass a laser one at a time.)
Assay [2] has as its system MCF7. Description: Cell cycle arrest in human MCF7 cells assessed as accumulation at G2/M phase at 10 uM after 24 hrs by propidium iodide staining-based flow cytometric analysis (reference value: 5.3%). Format: functional. An outline of the steps: (§1)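 MCF-7 cells in DMEM with 10% FBS and penicillin/streptomycin at 37 °C, 5% CO2. Asynchronous cells were treated 24 h, PBS-washed, trypsinized and quenched with 0.1% trypsin inhibitor. Staining used 5× citrate/IGEPAL/spermine/Tris buffer (pH 7.6) with 50 μg/mL propidium iodide. DNA content was read by 488 nm flow cytometry and cell-cycle phases modelled.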

In assay [3] the test system is MCF7. Nature of the assay: Cell cycle arrest in human MCF7 cells assessed as accumulation at S phase at 10 uM after 24 hrs by propidium iodide staining-based flow cytometric analysis (reference value: 34.1%). In kind it is functional. A digest of the protocol:
as §1

The subject of assay [4] is K562. Description: Growth inhibition of human K562 cells after 72 hrs by Calcein AM dye based fluorescence assay. Format: functional. The conditions noted are these: K562, 72 h. An outline of the steps:
(§2)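 Cells in DMEM with 10% FBS at 37 °C, 5% CO2, treated in triplicate with six doses for 72 h. Calcein AM was added for 1 h and live-cell fluorescence read at 485/538 nm. GI50 was taken from dose-response curves.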

Assay [5] relates to K562. Description: Cell cycle arrest in human K562 cells assessed as accumulation at S phase at 10 uM after 24 hrs by propidium iodide staining-based flow cytometric analysis (reference value: 50.3%). Format: functional.
Assay [6] has as its system K562. Description: Cell cycle arrest in human K562 cells assessed as accumulation at G1 phase at 10 uM after 24 hrs by propidium iodide staining-based flow cytometric analysis (reference value: 34.6%). In kind it is functional.
For assay [7], the target named is Cyclin-dependent kinase 1 (Homo sapiens) (UniProt P06493). Nature of the assay: Inhibition of CDK1 (unknown origin).
Sequence of Cyclin-dependent kinase 1 (Homo sapiens) (P06493 whole entry, looked up): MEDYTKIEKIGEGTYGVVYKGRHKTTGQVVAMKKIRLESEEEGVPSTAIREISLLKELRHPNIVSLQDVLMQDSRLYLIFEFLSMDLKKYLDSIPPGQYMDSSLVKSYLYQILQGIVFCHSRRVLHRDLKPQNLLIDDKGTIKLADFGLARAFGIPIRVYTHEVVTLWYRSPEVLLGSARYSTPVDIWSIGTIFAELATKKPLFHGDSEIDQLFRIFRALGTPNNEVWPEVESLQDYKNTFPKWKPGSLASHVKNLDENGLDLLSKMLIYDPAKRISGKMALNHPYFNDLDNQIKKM
Assay [8] deals with MCF7. Nature of the assay: Cell cycle arrest in human MCF7 cells assessed as accumulation at G1 phase at 10 uM after 24 hrs by propidium iodide staining-based flow cytometric analysis (reference value: 60.7%). Format: functional. A digest of the protocol: as §1
The subject of assay [9] is K562. Description: Cell cycle arrest in human K562 cells assessed as accumulation at sub G1 phase at 10 uM after 24 hrs by propidium iodide staining-based flow cytometric analysis (reference value: 15%). In kind it is functional.
Assay [10] deals with MCF7. Nature of the assay: Growth inhibition of human MCF7 cells after 72 hrs by Calcein AM dye based fluorescence assay. The conditions noted are these: MCF7, 72 h. In kind it is functional. A digest of the protocol:
as §2

In assay [11] the test system is MCF7. Nature of the assay: Cell cycle arrest in human MCF7 cells assessed as accumulation at sub G1 phase at 10 uM after 24 hrs by propidium iodide staining-based flow cytometric analysis (reference value: 7.1%). Format: functional. An outline of the steps:
as §1

Structures are written as SMILES. Active and inactive are the calls of the source. The calls are words filed in the database; no cut-off is given here.

With `CCCCc1cc2nn(-c3ccccc3)cc2c(C)n1`, the Activity with K562 [1] is given as 41.4%; in the assay on MCF7 [2] it was 27.5%; in the assay on MCF7 [3], 24%; in the assay with K562 [5] it was 30.5%; in the assay with K562 [6], 28.2%; in the assay on MCF7 [8], 48.5%. Further, the values for the Activity in the assay with K562 [9] and in the assay on MCF7 [11] were 40.8% and 19.3%, respectively. Moreover, the GI50 with K562 [4] was 8.5 µM; in the assay with MCF7 [10], 11.1 µM. In addition, in assay [7], the inhibition result was “inactive”.

Regarding `CC(C)c1nc(-c2ccccc2)cc2nn(-c3ccccc3)cc12`, the Activity in the assay on K562 [1] turned out to be 18.3%; with MCF7 [2], 6.9%; in the assay with MCF7 [3], 30.6%; with K562 [5] it was 46.6%; with K562 [6], 35.1%; with MCF7 [8], 62.6%. The Activity in the assay with K562 [9] is listed as 21.3%; in the assay with MCF7 [11], 6.7%. The GI50 with K562 [4] was 36.8 µM; with MCF7 [10], 91 µM. Also, the inhibition entry in assay [7] is “inactive”.

Turning to `OCCc1cc2nn(-c3ccccc3)cc2cn1`, the GI50 with K562 [4] and in the assay on MCF7 [10] was above 100 µM throughout. In addition, the inhibition result in [7] was “inactive”.

As to `c1ccc(-n2cc3cnccc3n2)cc1`, the GI50 in the assay with K562 [4] and with MCF7 [10] was above 100 µM in each case. Besides, the inhibition entry in assay [7] was “inactive”.

Consider `CCCCc1cc2nn(-c3ccccc3)cc2c(C(C)C)n1`, for which the Activity with K562 [1] amounted to 29%; with MCF7 [2], 9.4%; in the assay with MCF7 [3], 24.5%; in the assay with K562 [5], 44.2%; in the assay on K562 [6], 26.7%; in the assay with MCF7 [8], 66.1%. Moreover, the figures for the Activity in the assay on K562 [9] and with MCF7 [11] were 47.1% and 7.8%, respectively. The GI50 in the assay with K562 [4] was 12.9 µM; in the assay with MCF7 [10], 33.3 µM. Also, the inhibition result in assay [7] was “inactive”.

As to `Cc1nc(-c2ccsc2)cc2nn(-c3ccccc3)cc12`, the Activity in the assay with K562 [1] is on record as 44.6%; in the assay with MCF7 [2] it was 31.6%; with MCF7 [3], 31.2%; in the assay with K562 [5], 29.2%; in the assay with K562 [6], 26.2%; in the assay with MCF7 [8], 37.2%. The figures for the Activity in the assay on K562 [9] and in the assay on MCF7 [11] were 45.7% and 22.7%, respectively. Moreover, the values for the GI50 with K562 [4] and with MCF7 [10] were 10 µM and 22.2 µM, respectively. In addition, the inhibition result in assay [7] was “inactive”.

On to `Cc1nccc2nn(-c3ccccc3)cc12`, for which the GI50 in the assay with K562 [4] and in the assay on MCF7 [10] was above 100 µM in each case. In assay [7], the inhibition entry is “inactive”.

In the case of `CCCCCc1cc2nn(-c3ccccc3)cc2c(C)n1`, the Activity was determined as 49.9% in the assay with K562 [1]; 31.7% with MCF7 [2]; 18.1% in the assay with MCF7 [3]; 28.3% with K562 [5]; 21.8% with K562 [6]; 50.2% in the assay on MCF7 [8]. Further, the Activity with K562 [9] came out at 28.3%; with MCF7 [11], 31.1%. Moreover, the GI50 in the assay on K562 [4] was 6.9 µM; in the assay with MCF7 [10], 17 µM. For the same compound, the inhibition result in assay [7] was “inactive”.

For `Cc1nc(-c2ccccc2)cc2nn(-c3ccccc3)cc12`, the Activity with K562 [1] worked out at 50.2%; with MCF7 [2], 14.1%; in the assay on MCF7 [3], 20.5%; with K562 [5], 36.1%; in the assay with K562 [6], 13.7%; with MCF7 [8], 65.5%. The results for the Activity with K562 [9] and in the assay with MCF7 [11] were 46.2% and 11.9%, respectively. Also, the GI50 with K562 [4] was 6.3 µM; in the assay with MCF7 [10], 11 µM. The inhibition entry in [7] is “inactive”.

As to `c1ccc(-n2cc3cnc(C4CC4)cc3n2)cc1`, the Activity is given as 15.5% with K562 [1]; 5.9% in the assay on MCF7 [2]; 29.4% with MCF7 [3]; 52.2% with K562 [5]; 32.3% in the assay on K562 [6]; 64.7% with MCF7 [8]. The Activity in the assay with K562 [9] was determined as 19.6%; with MCF7 [11] it was 7.5%. The GI50 with K562 [4] is 60.5 µM; in the assay with MCF7 [10] it was 69.3 µM. For the same compound, the inhibition entry in assay [7] is “inactive”.

For `CCCCc1cc2nn(-c3ccccc3)cc2cn1`, the Activity with K562 [1] was 62.3%; in the assay on MCF7 [2] it was 33.7%; in the assay on MCF7 [3], 30.3%; in the assay on K562 [5], 12.8%; in the assay with K562 [6], 24.8%; in the assay with MCF7 [8], 36%. Moreover, the values for the Activity in the assay on K562 [9] and in the assay on MCF7 [11] were 37.7% and 31.1%, respectively. Moreover, the GI50 in the assay on K562 [4] is 6.7 µM; in the assay with MCF7 [10] it was 13.3 µM. The inhibition result in assay [7] was “inactive”.

`Cc1nc(CCO)cc2nn(-c3ccccc3)cc12`: the GI50 in the assay on K562 [4] and in the assay on MCF7 [10] was above 100 µM throughout. Moreover, the inhibition result in assay [7] is “inactive”.

Turning to `c1ccc(-n2cc3cnc(-c4ccsc4)cc3n2)cc1`, the Activity in the assay with K562 [1] is reported as 41.1%; with MCF7 [2], 31.4%; in the assay on MCF7 [3] it was 29.1%; in the assay with K562 [5], 37.3%; in the assay with K562 [6] it was 21.7%; in the assay on MCF7 [8], 39.5%. Moreover, the values for the Activity in the assay on K562 [9] and with MCF7 [11] were 34.2% and 24.2%, respectively. For the same compound, the GI50 in the assay on K562 [4] was 8.3 µM; in the assay on MCF7 [10] it was 9.8 µM. In [7], the inhibition entry was “inactive”.

In the case of `Cc1nc(C2CC2)cc2nn(-c3ccccc3)cc12`, the Activity is on record as 19.6% in the assay with K562 [1]; 6.3% in the assay with MCF7 [2]; 30.2% in the assay with MCF7 [3]; 45.8% in the assay with K562 [5]; 34.7% with K562 [6]; 63.6% in the assay with MCF7 [8]. The Activity in the assay with K562 [9] was 15.3%; with MCF7 [11], 9%. For the same compound, the GI50 in the assay on K562 [4] is 25.9 µM; with MCF7 [10], 63.5 µM. For the same compound, the inhibition result in assay [7] is “inactive”.

In the case of `c1ccc(-c2cc3nn(-c4ccccc4)cc3cn2)cc1`, the Activity with K562 [1] was 74.7%; in the assay on MCF7 [2], 17%; in the assay with MCF7 [3] it was 26.2%; in the assay with K562 [5], 5.5%; with K562 [6], 19.8%; in the assay with MCF7 [8], 56.8%. In addition, the Activity with K562 [9] amounted to 43%; in the assay with MCF7 [11] it was 14.3%. Moreover, the GI50 is 3.4 µM in the assay with K562 [4] and 4.8 µM in the assay with MCF7 [10]. Moreover, in [7], the inhibition entry was “inactive”.

As to `Cn1cc2cnc(-c3ccccc3)cc2n1`, the GI50 in the assay on K562 [4] and in the assay with MCF7 [10] was above 100 µM in each case. Also, the inhibition result in assay [7] is “inactive”.

In the case of `CC(C)c1nccc2nn(-c3ccccc3)cc12`, the GI50 in the assay on K562 [4] is above 100 µM; with MCF7 [10] it was 98.8 µM. Also, in assay [7], the inhibition result is “inactive”.

As a reminder, the GI50 is the concentration at which growth is held to half of that of the control.
